Results from ChEMBL document CHEMBL3352789, “Chemical and computational methods for the characterization of covalent reactive groups for the prospective design of irreversible inhibitors” (J Med Chem, 2014).

Key:
[1] = Reactivity of covalent reactive group using GSH reaction assessed as pseudo-first-order reaction at 60 degC by mass spectrometry
[2] = Reactivity of covalent reactive group using GSH reaction assessed as pseudo-first-order reaction at 37 degC by nuclear magnetic resonance spectroscopy
Outline: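 Electrophile standard at 2 mM and GSH solution at 20 mM, both in 100 mM phosphate pH 7.4 with 10% D2O, combined in an NMR tube. 1D 1H spectra with presaturation were acquired hourly for about 19 h. Pseudo-first-order k came from the natural log of the electrophile resonance area versus time, converted to t1/2.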

[3] = GSH reactivity assessed as reaction half life through transition state modeling at pH 7.4; assay type: physicochemical; settings: glutathione (GSH) reaction mixture
[4] = Reactivity of covalent reactive group using GSH reaction assessed as pseudo-first-order reaction at 37 degC by mass spectrometry
Outline: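 Automated liquid handler at 37 °C under N2 with degassed solutions. The mix holds 1 mM electrophile, 10 mM GSH and 0.10 mM indoprofen internal standard in 100 mM potassium phosphate pH 7.4:ACN 90:10. Sampling was hourly for 7 h, each sample diluted 10-fold in water. Pseudo-first-order k gives t1/2. Controls had no GSH.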

Row | SMILES | K [1] | K [2] | half-life [3] | K [4]
1 | CNC(=O)C1=CCCC1 | < 0.2 ×10⁻³ /min | – | – | –
2 | N#CN1CCCC1 [CYANO-PYRROLIDINE] | – | 5.3 ×10⁻³ /min | 2.2 h | –
3 | CN1CCC=CS1(=O)=O | – | – | – | 0.2 ×10⁻³ /min
4 | C/C=C(\C)S(=O)(=O)NC | < 0.2 ×10⁻³ /min | – | – | –
5 | C=C(C)C(=O)Nc1ccccc1 | 0.2 ×10⁻³ /min | – | – | –
6 | N#CN1CCCCC1 | – | 0.8 ×10⁻³ /min | – | –
7 | CNC(=O)CBr | – | – | < 0.08 h | > 140 ×10⁻³ /min
8 | C=C(C)S(=O)(=O)NC | 0.4 ×10⁻³ /min | – | – | < 0.2 ×10⁻³ /min
9 | CC1CCCN1C#N (stereo unspecified) | – | 0.6 ×10⁻³ /min | – | –
10 | N#Cc1ccccn1 | – | 0.5 ×10⁻³ /min | 25 h | –
11 | CNC(=O)C(C)Cl (stereo unspecified) | 0.6 ×10⁻³ /min | – | – | –
12 | C=CC(=O)N1CCCCC1 | – | – | – | 0.4 ×10⁻³ /min
13 | C=CC(=O)NCc1cccc(OC)c1 | – | – | – | 0.4 ×10⁻³ /min
14 | CN1CC=CC1=O | – | – | – | 0.4 ×10⁻³ /min
15 | CNC(=O)/C=C/CN1CCOCC1 | – | – | 28 h | –
16 | CN1CC=CS1(=O)=O | – | – | – | 0.4 ×10⁻³ /min
17 | C=CC(=O)NC | – | 0.7 ×10⁻³ /min | 17 h | –
18 | CNC(=O)C1=CCC1 | 0.6 ×10⁻³ /min | – | – | –
19 | CC#CC(=O)NC | – | 0.3 ×10⁻³ /min | – | –
20 | CNC(=O)CCl | – | – | 3.2 h | 3.6 ×10⁻³ /min
